Test results taken from ChEMBL document CHEMBL1147132, “Structure-activity relationship studies of gonadotropin-releasing hormone antagonists containing S-aryl/alkyl norcysteines and their oxidized derivatives” (J Med Chem, 2007).
In brackets after ≈: the same amount, converted by molar mass.

Legend:
[1] = Ratio of IC50 for rat GnRHR to IC50 for human GnRHR in HEK293 cells; format: functional
[2] = Solubility in 5% mannitol; format: physicochemical
[3] = biological target: T1, Gonadotropin-releasing hormone receptor (Homo sapiens) (UniProt P30968); experiment: Antagonist activity at human GnRHR expressed in COS7 cells assessed as inhibition of GnRH-stimulated inositol phosphate production after 2 hrs; format: functional, cell-based; conditions: COS-7, filed as antagonist
T1 sequence (whole entry): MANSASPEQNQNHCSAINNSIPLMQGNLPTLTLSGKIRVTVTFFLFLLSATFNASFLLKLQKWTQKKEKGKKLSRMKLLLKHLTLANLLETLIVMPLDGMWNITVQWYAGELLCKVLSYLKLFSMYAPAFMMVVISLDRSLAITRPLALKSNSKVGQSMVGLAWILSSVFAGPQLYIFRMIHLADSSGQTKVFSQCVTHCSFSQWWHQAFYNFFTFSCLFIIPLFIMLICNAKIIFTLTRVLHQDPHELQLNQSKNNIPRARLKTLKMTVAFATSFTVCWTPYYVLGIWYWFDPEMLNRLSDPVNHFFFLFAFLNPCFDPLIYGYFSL
How it was run: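 COS-7 cells transiently transfected with WT hGnRH-R cDNA, labelled 18 h at 37 °C with 4 μCi/mL [3H]myo-inositol in inositol-free DMEM. Cells were washed in medium with 5 mM LiCl, then co-incubated 2 h at 37 °C with 10−8 M GnRH plus analogue at 10−8 to 10−5 M. IP was measured by Dowex anion-exchange and scintillation counting. Triplicate, repeated three or more times.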

[4] = biological target: T2, Gonadotropin-releasing hormone receptor (Homo sapiens, UniProt P30968); experiment: Antagonist activity at human GnRHR expressed in HEK293 cells assessed as inhibition of GnRH-induced luciferase response by reporter gene assay; format: functional, cell-based
T2 sequence (P30968 whole entry): T1 sequence (whole entry)
How it was run: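 HEK293 cells stably expressing cloned human GnRHR and an LH alpha-subunit-promoter luciferase reporter, plated overnight. Compound in 1% DMSO was added 10 min before GnRH (1 nM final), then ≥5 h at 37 °C, 5% CO2, then luminescence. 11 half-log concentrations in duplicate. IC50 from four-parameter logistic fit, reported as geometric mean of ≥2 experiments.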

Rattus norvegicus = experiment: Inhibition of plasma testosterone levels in Sprague-Dawley rat at 19.6 uM, sc by enzyme-linked immunosorbent assay; format: functional
How it was run: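 Intact adult male Sprague-Dawley rats (275–310 g, 3 per group) received subcutaneous mini-pumps for seven days. Solutions were in 1:3 DMSO/water: 19.6 μM (~0.66 nM/day/kg), or 9.8 μM (~0.33 nM/day/kg). Sham-operated controls. Plasma was sampled on days 3–7 and testosterone measured by ELISA. Values are means of days 4–7.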

[5] = biological target: T3, Gonadotropin-releasing hormone receptor (Rattus norvegicus, UniProt P30969); experiment: Antagonist activity at rat GnRHR expressed in HEK293 cells assessed as inhibition of GnRH-induced luciferase response by reporter gene assay; format: functional, cell-based
T3 sequence (P30969 whole entry): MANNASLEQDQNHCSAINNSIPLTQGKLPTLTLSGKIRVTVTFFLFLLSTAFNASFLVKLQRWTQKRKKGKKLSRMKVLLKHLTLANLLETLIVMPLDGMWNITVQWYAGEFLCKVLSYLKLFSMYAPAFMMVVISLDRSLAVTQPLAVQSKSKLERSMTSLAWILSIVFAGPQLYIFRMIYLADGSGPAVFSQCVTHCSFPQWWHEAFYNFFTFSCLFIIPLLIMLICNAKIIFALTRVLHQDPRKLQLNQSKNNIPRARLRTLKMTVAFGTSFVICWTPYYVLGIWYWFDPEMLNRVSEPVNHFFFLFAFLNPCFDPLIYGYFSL
How it was run: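 Rat GnRHR stably expressed in HEK293 cells, transiently transfected with an NFAT-responsive luciferase reporter, plated after 16 h and assayed next day. Compound in 1% DMSO was given 10 min before 1 nM GnRH (final), ≥5 h at 37 °C, then luminescence. Duplicates at 11 half-log concentrations. IC50 by four-parameter logistic fit, geometric mean of ≥2 experiments.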

Compound | solubility [2] [mg/mL] | Activity [3] | IC50 [4] | IC50 [5] | Ratio IC50 [1] | Plasma testosterone level (Rattus norvegicus) [ng/mL]
CC(=O)Nc1ccc(C[C@H](NC(=O)[C@H](CO)NC(=O)[C@@H](CCC(N)=O)NC(=O)[C@@H](Cc2ccc(Cl)cc2)NC(=O)[C@@H](Cc2ccc3ccccc3c2)NC(C)=O)C(=O)N[C@H](Cc2ccc(NC(C)=O)cc2)C(=O)N[C@@H](C(=O)N[C@@H](CCCCNC(C)C)C(=O)N2CCC[C@H]2C(=O)N[C@H](C)C(N)=O)S(=O)(=O)C(C)C)cc1 | 50 (≈ 32 mM) | – | 2000 nM (antagonist) | – | – | –
CC(=O)Nc1ccc(C[C@H](NC(=O)[C@H](CO)NC(=O)[C@@H](CCC(N)=O)NC(=O)[C@@H](Cc2ccc(Cl)cc2)NC(=O)[C@@H](Cc2ccc3ccccc3c2)NC(C)=O)C(=O)N[C@H](Cc2ccc(NC(C)=O)cc2)C(=O)N[C@H](SC(C)C)C(=O)N[C@@H](CCCCNC(C)C)C(=O)N2CCC[C@H]2C(=O)N[C@H](C)C(N)=O)cc1 | 50 (≈ 32.7 mM) | – | 39 nM (antagonist) | – | – | –
CC(=O)Nc1ccc(C[C@H](NC(=O)[C@H](CO)NC(=O)[C@@H](Cc2cccnc2)NC(=O)[C@@H](Cc2ccc(Cl)cc2)NC(=O)[C@@H](Cc2ccc3ccccc3c2)NC(C)=O)C(=O)N[C@H](Cc2ccc(NC(C)=O)cc2)C(=O)N[C@@H](CC(C)C)C(=O)N[C@@H](CCCCNC(C)C)C(=O)N2CCC[C@H]2C(=O)N[C@H](C(N)=O)[S+](C)[O-])cc1 (stereo not given in full) | 50 (≈ 31.6 mM) | – | 0.87 nM (antagonist) | – | – | –
CC(=O)Nc1ccc(C[C@H](NC(=O)[C@H](CO)NC(=O)[C@@H](CCC(N)=O)NC(=O)[C@@H](Cc2ccc(Cl)cc2)NC(=O)[C@@H](Cc2ccc3ccccc3c2)NC(C)=O)C(=O)N[C@H](Cc2ccc(NC(C)=O)cc2)C(=O)N[C@H](C(=O)N[C@@H](CCCCNC(C)C)C(=O)N2CCC[C@H]2C(=O)N[C@H](C)C(N)=O)S(=O)(=O)C(C)C)cc1 | 50 (≈ 32 mM) | – | 3810 nM (antagonist) | – | – | –
CC(=O)Nc1ccc(C[C@H](NC(=O)[C@H](CO)NC(=O)[C@@H](CCC(N)=O)NC(=O)[C@@H](Cc2ccc(Cl)cc2)NC(=O)[C@@H](Cc2ccc3ccccc3c2)NC(C)=O)C(=O)N[C@H](Cc2ccc(NC(C)=O)cc2)C(=O)N[C@@H](SC(C)C)C(=O)N[C@@H](CCCCNC(C)C)C(=O)N2CCC[C@H]2C(=O)N[C@H](C)C(N)=O)cc1 | 50 (≈ 32.7 mM) | – | 6.2 nM (antagonist) | – | – | –
CC(=O)Nc1ccc(C[C@H](NC(=O)[C@H](CO)NC(=O)[C@@H](CCC(N)=O)NC(=O)[C@@H](Cc2ccc(Cl)cc2)NC(=O)[C@@H](Cc2ccc3ccccc3c2)NC(C)=O)C(=O)N[C@H](Cc2ccc(NC(C)=O)cc2)C(=O)N[C@H](C(=O)N[C@@H](CCCCNC(C)C)C(=O)N2CCC[C@H]2C(=O)N[C@H](C)C(N)=O)[S+]([O-])C(C)C)cc1 (stereo not given in full) | 50 (≈ 32.3 mM) | – | 13 nM (antagonist) | – | – | –
CC(=O)Nc1ccc(C[C@H](NC(=O)[C@H](CO)NC(=O)[C@@H](CCC(N)=O)NC(=O)[C@@H](Cc2ccc(Cl)cc2)NC(=O)[C@@H](Cc2ccc3ccccc3c2)NC(C)=O)C(=O)N[C@H](Cc2ccc(NC(C)=O)cc2)C(=O)N[C@@H](C(=O)N[C@@H](CCCCNC(C)C)C(=O)N2CCC[C@H]2C(=O)N[C@H](C)C(N)=O)[S+]([O-])C(C)C)cc1 (stereo not given in full) | 50 (≈ 32.3 mM) | – | 85 nM (antagonist) | – | – | –
CC(=O)Nc1ccc(C[C@H](NC(=O)[C@H](CO)NC(=O)[C@@H](Cc2cccnc2)NC(=O)[C@@H](Cc2ccc(Cl)cc2)NC(=O)[C@@H](Cc2ccc3ccccc3c2)NC(C)=O)C(=O)N[C@H](Cc2ccc(NC(C)=O)cc2)C(=O)N[C@@H](CC(C)C)C(=O)N[C@@H](CCCCNC(C)C)C(=O)N2CCC[C@H]2C(=O)N[C@@H](C(N)=O)[S+](C)[O-])cc1 (stereo not given in full) | 50 (≈ 31.6 mM) | – | 0.83 nM (antagonist) | – | – | –

Second part, led by results:

solubility [2] [mg/mL] | Activity [3] | IC50 [4] | IC50 [5] | Compound | Ratio IC50 [1] | Plasma testosterone level (Rattus norvegicus) [ng/mL]
50 (≈ 32.6 mM) | Antagonist | 0.52 nM (antagonist) | 1.5 nM (antagonist) | CC(=O)Nc1ccc(C[C@H](NC(=O)[C@H](CO)NC(=O)[C@@H](Cc2cccnc2)NC(=O)[C@@H](Cc2ccc(Cl)cc2)NC(=O)[C@@H](Cc2ccc3ccccc3c2)NC(C)=O)C(=O)N[C@H](Cc2ccc(NC(C)=O)cc2)C(=O)N[C@@H](CC(C)C)C(=O)N[C@@H](CCCCNC(C)C)C(=O)N2CCC[C@H]2C(=O)N[C@H](C)C(N)=O)cc1 [ACYLINE] | 2.89 | 0.69
50 (≈ 32.2 mM) | Antagonist | 0.73 nM (antagonist) | 4.4 nM (antagonist) | CC(=O)Nc1ccc(C[C@H](NC(=O)[C@H](CO)NC(=O)[C@@H](Cc2cccnc2)NC(=O)[C@@H](Cc2ccc(Cl)cc2)NC(=O)[C@H](NC(C)=O)Sc2ccc3ccccc3c2)C(=O)N[C@H](Cc2ccc(NC(C)=O)cc2)C(=O)N[C@@H](CC(C)C)C(=O)N[C@@H](CCCCNC(C)C)C(=O)N2CCC[C@H]2C(=O)N[C@H](C)C(N)=O)cc1 | 6.03 | 1.03
50 (≈ 31.9 mM) | – | 4.6 nM (antagonist) | – | CC(=O)Nc1ccc(C[C@H](NC(=O)[C@@H](NC(=O)[C@@H](Cc2cccnc2)NC(=O)[C@@H](Cc2ccc(Cl)cc2)NC(=O)[C@@H](Cc2ccc3ccccc3c2)NC(C)=O)[S+](C)[O-])C(=O)N[C@H](Cc2ccc(NC(C)=O)cc2)C(=O)N[C@@H](CC(C)C)C(=O)N[C@@H](CCCCNC(C)C)C(=O)N2CCC[C@H]2C(=O)N[C@H](C)C(N)=O)cc1 (stereo not given in full) | – | –
50 (≈ 31.9 mM) | – | 6.9 nM (antagonist) | – | CC(=O)Nc1ccc(C[C@H](NC(=O)[C@H](NC(=O)[C@@H](Cc2cccnc2)NC(=O)[C@@H](Cc2ccc(Cl)cc2)NC(=O)[C@@H](Cc2ccc3ccccc3c2)NC(C)=O)[S+](C)[O-])C(=O)N[C@H](Cc2ccc(NC(C)=O)cc2)C(=O)N[C@@H](CC(C)C)C(=O)N[C@@H](CCCCNC(C)C)C(=O)N2CCC[C@H]2C(=O)N[C@H](C)C(N)=O)cc1 (stereo not given in full) | – | –
50 (≈ 31.9 mM) | – | 1.2 nM (antagonist) | 3.2 nM (antagonist) | CC(=O)Nc1ccc(C[C@H](NC(=O)[C@H](CO)NC(=O)[C@@H](Cc2cccnc2)NC(=O)[C@@H](Cc2ccc(Cl)cc2)NC(=O)[C@@H](Cc2ccc3ccccc3c2)NC(C)=O)C(=O)N[C@H](Cc2ccc(NC(C)=O)cc2)C(=O)N[C@H](C(=O)N[C@@H](CCCCNC(C)C)C(=O)N2CCC[C@H]2C(=O)N[C@H](C)C(N)=O)[S+]([O-])C(C)C)cc1 (stereo not given in full) | 2.67 | 3.22
50 (≈ 32.2 mM) | Antagonist | 0.81 nM (antagonist) | – | CC(=O)Nc1ccc(C[C@H](NC(=O)[C@H](CO)NC(=O)[C@@H](Cc2cccnc2)NC(=O)[C@@H](Cc2ccc(Cl)cc2)NC(=O)[C@@H](Cc2ccc3ccccc3c2)NC(C)=O)C(=O)N[C@H](Cc2ccc(NC(C)=O)cc2)C(=O)N[C@H](SC(C)C)C(=O)N[C@@H](CCCCNC(C)C)C(=O)N2CCC[C@H]2C(=O)N[C@H](C)C(N)=O)cc1 | – | –
50 (≈ 31.9 mM) | – | 3 nM (antagonist) | – | CC(=O)Nc1ccc(C[C@H](NC(=O)[C@H](CO)NC(=O)[C@@H](Cc2cccnc2)NC(=O)[C@@H](Cc2ccc(Cl)cc2)NC(=O)[C@@H](Cc2ccc3ccccc3c2)NC(C)=O)C(=O)N[C@H](Cc2ccc(NC(C)=O)cc2)C(=O)N[C@@H](C(=O)N[C@@H](CCCCNC(C)C)C(=O)N2CCC[C@H]2C(=O)N[C@H](C)C(N)=O)[S+]([O-])C(C)C)cc1 (stereo not given in full) | – | –
50 (≈ 32.3 mM) | Antagonist | 25 nM (antagonist) | – | CS[C@@H](NC(=O)[C@@H](Cc1cccnc1)NC(=O)[C@@H](Cc1ccc(Cl)cc1)NC(=O)[C@@H](Cc1ccc2ccccc2c1)NC(C)=O)C(=O)N[C@@H](Cc1ccc(NC(C)=O)cc1)C(=O)N[C@H](Cc1ccc(NC(C)=O)cc1)C(=O)N[C@@H](CC(C)C)C(=O)N[C@@H](CCCCNC(C)C)C(=O)N1CCC[C@H]1C(=O)N[C@H](C)C(N)=O | – | –
